In ChEMBL document CHEMBL3865824, “New (E)-1-alkyl-1H-benzo[d]imidazol-2-yl)methylene)indolin-2-ones: Synthesis, in vitro cytotoxicity evaluation and apoptosis inducing studies” (Eur J Med Chem, 2016):

What was measured:
[1] = Cytotoxicity against human MDA-MB-231 cells assessed as growth inhibition at 50 uM after 48 hrs by MTT assay relative to control; type: functional; details: MDA-MB-231, 48 h, read-out: GI
Method in brief: (§1)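 Cells grown in DMEM or MEM with 10% FBS at 37 °C, 5% CO2. Seeded at 1×10^4 cells/well, incubated 48 h, then exposed to compound for 48 h with vehicle control. MTT (5 mg/mL stock) added for 4 h; formazan dissolved in DMSO, absorbance read at 570 nm. Preliminary screen at 50 µM. Compounds giving >50% inhibition were tested for dose-response curves; IC50 derived by linear regression of % inhibition versus concentration. Mean of three independent experiments in triplicate.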

[2] = Cytotoxicity against human PC3 cells assessed as growth inhibition at 50 uM after 48 hrs by MTT assay relative to control; type: functional; details: PC-3, 48 h, read-out: GI; method in brief: as §1
[3] = Cytotoxicity against human PC3 cells assessed as reduction in cell viability after 48 hrs by MTT assay; type: functional, cell-based; details: PC-3, 48 h; method in brief: as §1
[4] = Cytotoxicity against human A549 cells assessed as reduction in cell viability after 48 hrs by MTT assay; type: functional, cell-based; details: A549, 48 h; method in brief: as §1
[5] = Cytotoxicity against human BT549 cells assessed as reduction in cell viability after 48 hrs by MTT assay; type: functional, cell-based; details: BT-549, 48 h; method in brief: as §1
[6] = Cytotoxicity against human DU145 cells assessed as reduction in cell viability after 48 hrs by MTT assay; type: functional, cell-based; details: DU-145, 48 h; method in brief: as §1
[7] = Cytotoxicity against human MDA-MB-231 cells assessed as reduction in cell viability after 48 hrs by MTT assay; type: functional, cell-based; details: MDA-MB-231, 48 h; method in brief: as §1
[8] = Cytotoxicity against human MCF7 cells assessed as growth inhibition at 50 uM after 48 hrs by MTT assay relative to control; type: functional; details: MCF7, 48 h, read-out: GI; method in brief: as §1
[9] = Cytotoxicity against human DU145 cells assessed as growth inhibition at 50 uM after 48 hrs by MTT assay relative to control; type: functional; details: DU-145, 48 h, read-out: GI; method in brief: as §1
[10] = Cytotoxicity against HGC cells assessed as growth inhibition at 50 uM after 48 hrs by MTT assay relative to control; type: functional; details: Homo sapiens, read-out: GI; method in brief: as §1
[11] = Cytotoxicity against human BT549 cells assessed as growth inhibition at 50 uM after 48 hrs by MTT assay relative to control; type: functional; details: BT-549, 48 h, read-out: GI; method in brief: as §1
[12] = Cytotoxicity against HGC cells assessed as reduction in cell viability after 48 hrs by MTT assay; type: functional, cell-based; details: Homo sapiens; method in brief: as §1
[13] = Cytotoxicity against human MCF10A cells assessed as reduction in cell viability after 48 hrs by MTT assay; type: toxicity, cell-based, MCF-10A; method in brief: as §1
[14] = Cytotoxicity against […] cells assessed as growth inhibition at 50 uM after 48 hrs by MTT assay relative to control; type: functional; details: Mus musculus, 4T1, 48 h; read-out: GI; method in brief: as §1
[15] = Cytotoxicity against […] cells assessed as reduction in cell viability after 48 hrs by MTT assay; type: functional, cell-based; details: 4T1, 48 h; method in brief: as §1
[16] = Cytotoxicity against human MCF7 cells assessed as reduction in cell viability after 48 hrs by MTT assay; type: functional, cell-based; details: MCF7, 48 h; method in brief: as §1
[17] = Cytotoxicity against human A549 cells assessed as growth inhibition at 50 uM after 48 hrs by MTT assay relative to control; type: functional; details: A549, 48 h, read-out: GI; method in brief: as §1
[18] = Selectivity ratio of IC50 for human MCF10A cells to IC50 for […] cells; type: ADME, cell-based, MCF-10A; details: MCF10A cells versus 4TI cells, read-out: Ratio IC50
[19] = Selectivity ratio of IC50 for human MCF10A cells to IC50 for human MDA-MB-231 cells; type: ADME, cell-based, MCF-10A; details: MCF10A cells versus MDA-MB-231 cells, read-out: Ratio IC50

Row | Compound | inhibition of growth at 50 µM [1] [%] | inhibition of growth at 50 µM [2] [%] | IC50 [3] [µM] | IC50 [4] [µM] | IC50 [5] [µM] | IC50 [6] [µM] | IC50 [7] [µM] | inhibition of growth at 50 µM [8] [%] | inhibition of growth at 50 µM [9] [%] | inhibition of growth at 50 µM [10] [%] | inhibition of growth at 50 µM [11] [%] | IC50 [12] [µM] | IC50 at 48 h [13] [µM] | inhibition of growth at 50 µM [14] [%] | IC50 [15] [µM] | IC50 [16] [µM] | inhibition of growth at 50 µM [17] [%] | selectivity ratio [18] | selectivity ratio [19]
1 | CC(C)n1c(/C=C2/C(=O)Nc3ccc(F)cc32)nc2ccccc21 | > 50 | > 50 | 20.8 | 28.4 | 26.7 | 24.5 | 22.7 | > 50 | > 50 | > 50 | > 50 | 28 | > 100 | > 50 | 25.8 | 29 | > 50 |  | 
2 | Cn1c(/C=C2/C(=O)Nc3ccc(Br)cc32)nc2ccccc21 | < 50 | < 50 | > 50 | 41.2 | > 50 | 39.6 | > 50 | < 50 | > 50 | < 50 | < 50 | > 50 |  | < 50 | > 50 | > 50 | > 50 |  | 
3 | Cn1c(/C=C2/C(=O)Nc3ccc(Cl)cc32)nc2ccccc21 | > 50 | < 50 | > 50 | 39.7 | 39.1 | 38.9 | 37.6 | < 50 | > 50 | > 50 | > 50 | 43.6 |  | > 50 | 43.6 | > 50 | > 50 |  | 
4 | CCn1c(/C=C2/C(=O)Nc3ccc([N+](=O)[O-])cc32)nc2ccccc21 |  | > 50 | 40.1 | > 50 | > 50 | > 50 |  | < 50 | < 50 | < 50 | < 50 | > 50 |  | < 50 | > 50 | > 50 | < 50 |  | 
5 | CC(C)n1c(/C=C2/C(=O)Nc3ccccc32)nc2ccccc21 | > 50 | > 50 | 37.6 | 35.3 | 38.9 | 38.1 | 30.4 | > 50 | > 50 | > 50 | > 50 | 33.5 |  | > 50 | 40.4 | 39.5 | > 50 |  | 
6 | Cc1ccc2c(c1)/C(=C\c1nc3ccccc3n1C(C)C)C(=O)N2 | > 50 | > 50 | 14 | 23 | 23.7 | 13.3 | 7.23 | > 50 | > 50 | > 50 | > 50 | 14.6 | 99.7 | > 50 | 9.36 | 16.3 | > 50 | 10.6 | 14
7 | Cc1ccc2c(c1)/C(=C\c1nc3ccccc3n1C)C(=O)N2 |  | < 50 | > 50 | > 50 | > 50 | > 50 |  |  | < 50 | < 50 | < 50 | > 50 |  | < 50 | > 50 |  | < 50 |  | 
